Results reported in PMC10896134 (Pharmaceutical Biology, 2024).

Key:
H446 = assay: Antiproliferation assay; format: cell-based; settings: Homo sapiens, NCI-H446, 24 h, read-out: IC50 = mean ± SD, H446
Procedure, shortened: (§1)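 Cell lines were grown at 37 °C under 5% CO2 in their own media: A549 in DMEM/F12, H446 in RPMI 1640, and HeLa, MCF-7, L02 and BEAS-2B in high-glucose DMEM with L-glutamine, with 10% FBS and penicillin/streptomycin. Cells were seeded in 96-well plates and exposed to test compounds or reference agents at 37 °C for 24 h. CCK-8 was added for 2 h and absorbance read at 450 nm.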

L02 = assay: Antiproliferation assay; format: cell-based; settings: Homo sapiens, L02, 24 h, read-out: IC50 = mean ± SD, L02
Procedure, shortened: as §1

A549 = assay: Antiproliferation assay; format: cell-based; settings: Homo sapiens, A549, 24 h, read-out: IC50 = mean ± SD, A549
Procedure, shortened: as §1

[1] = tested on: interphase microtubules of A549 cells (tubulin); assay: Confocal microscopy / western blot of tubulin depolymerization; format: cell-based, human; settings: A549, 24 h; E5 0.5 and 1.0 µM, colchicine 1.0 µM, etoposide 1.0 µM
BEAS-2B = assay: Antiproliferation assay; format: cell-based; settings: Homo sapiens, 24 h, read-out: IC50 = mean ± SD, BEAS-2B
Procedure, shortened: as §1

A549 cells [2] = assay: Wound healing migration assay; format: cell-based, human; settings: A549, 24 h; E5 0.5, 1.0 and 2.0 µM, etoposide 1.0 µM
Procedure, shortened: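 Scratch assay: A549 cells were grown to 85% confluence in 6-well plates, scratched with a pipette tip and washed with PBS. They were then incubated at 37 °C for 24 h with 0.1% DMSO, test compound (0.5, 1.0 or 2.0 µM) or reference agents (1.0 µM). Wounds were imaged at 0 and 24 h, and inhibition of migration was expressed relative to control.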

MCF-7 = assay: Antiproliferation assay; format: cell-based; settings: Homo sapiens, MCF7, 24 h, read-out: IC50 = mean ± SD, MCF-7
Procedure, shortened: as §1

Hela = assay: Antiproliferation assay; format: cell-based; settings: Homo sapiens, 24 h, read-out: IC50 = mean ± SD, Hela
Procedure, shortened: as §1

A549 xenografts = assay: A549 xenograft tumour model in nude mice; format: in vivo, female BALB/c nude mice; settings: 2 mg/kg i.p. once every two days, eight times
Procedure, shortened: (§2)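 Female BALB/c nude mice, 5 weeks old, acclimated 1 week, then given 5.0 × 10^6 A549 cells in 0.1 mL serum-free medium subcutaneously into the left axilla. Body weight and caliper tumour size (0.5 × length × width2) were taken every two days; tumours were excised and weighed at the end.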

[3] = tested on: non-neuroblastoma cell lines; settings: read-out: IC50 in non-neuroblastoma cell lines; ref Aggarwal et al. [2012]; cited from earlier work
neuroblastoma cell lines = settings: read-out: IC50 in neuroblastoma cell lines; ref Aggarwal et al. [2012]; cited from earlier work
[4] = tested on: non-small cell lung cancer (NSCLC) cell lines; settings: at 2 mM; ref Chang and Szabo [2002]; cited from earlier work
[5] = Body weight of xenograft mice; format: in vivo, female BALB/c nude mice; settings: E5 i.p., A549 xenograft mice, 15 days
Procedure, shortened: as §2

[6] = tested on: Bax and Bcl-2 in A549 cells; assay: Western blot of apoptosis-related proteins; format: cell-based, human
Procedure, shortened: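 Immunoblot of A549 lysates: heat-denatured in non-reducing sample buffer, Bradford-quantified, 20 µg protein on 10% SDS-PAGE, transferred to PVDF. Blots were probed for Bax and Bcl-2 with GAPDH as internal control, detected by ECL and quantified by densitometry. Data given as mean ± SD.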

A549 cells [7] = assay: Transwell invasion assay; format: cell-based, human; settings: A549, 24 h; better than PPT and etoposide at 1.0 µM
[8] = tested on: PI3K/Akt pathway in A549 cells; assay: Western blot of PI3K/Akt signalling pathway proteins; format: cell-based, human; settings: A549, E5 0.1, 1.0 and 2.0 µM, 24 h
Procedure, shortened: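 A549 cells were treated 24 h with test compound (0.1, 0.5, 1.0 or 2.0 µM), LY294002 (1.0 µM) or a reference agent (1.0 µM). Lysates were heat-denatured in non-reducing sample buffer and quantified by Bradford assay. 20 µg protein ran on 10% SDS-PAGE, transferred to PVDF and probed for PI3K, pPI3K, Akt and pAkt with GAPDH as loading control. Detection was by ECL with densitometry.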

A549 cells [9] = assay: Cell-cycle analysis; format: cell-based, human; settings: A549, 1.0 µM, 24 h, Figure 4C
Procedure, shortened: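 A549 cells (5.0 × 10^4/well) adhered overnight, then received 0.1% DMSO, test compound (0.1, 0.5 or 1.0 µM) or reference agent (1.0 µM) for 24 h; a time course used 0.5 µM for 12, 24 and 36 h. Cells were fixed in 70% ethanol at 4 °C for 24 h and stained with RNase A plus propidium iodide at 4 °C for 0.5 h in the dark. Flow cytometry gated G0/G1, S and G2/M by DNA content.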

A549 cells [10] = assay: Colony formation assay; format: cell-based, human; settings: A549, versus control and PPT-treated cells
A549 cells [11] = assay: Mitochondrial membrane potential analysis; format: cell-based, human; settings: A549, JC-1, 2.0 µM, 12 h; control 4.33%

IC50 (H446) [µM] | IC50 (A549) [µM] | IC50 (MCF-7) [µM] | IC50 (Hela) [µM] | SMILES | IC50 (L02) [µM] | tubulin depolymerization [1] | IC50 (BEAS-2B) [µM] | cell scratch healing (migration) (A549 cells [2]) | tumour growth, E5 and etoposide at the same dose (A549 xenografts) | also measured
2.21 ± 0.42 | 9.32 ± 0.55 | 10.9 ± 0.39 | 24.7 ± 0.79 | COc1cc([C@@H]2c3cc4c(cc3[C@@H](O[C@@H]3O[C@@H]5CO[C@@H](C)O[C@H]5[C@H](O)[C@H]3O)[C@H]3COC(=O)[C@H]23)OCO4)cc(OC)c1O [Etoposide, etoposide, reference compound] | 13.5 ± 1.15 | did not show such an effect | 67.6 ± 2.25 | strong inhibitory effect | specific inhibitory effect | 
 |  |  |  | COc1ccc(S(=O)(=O)Nc2cccnc2Nc2ccc(O)cc2)cc1 [ABT-751] |  |  |  |  |  | IC50 [3]: ~3.4 µM; IC50 (neuroblastoma cell lines): ~1.5 µM
 |  |  |  | O=C([O-])CCCc1ccccc1.[Na+] [sodium 4-phenylbutyrate] |  |  |  |  |  | growth of NSCLC cell lines [4]: impeding the growth
2.42 ± 0.3 | 0.35 ± 0.13 | 2.91 ± 0.55 | 51.3 ± 1.42 | COc1cc([C@@H]2c3cc4c(cc3[C@H](OC(=O)CCCc3ccc(NS(=O)(=O)c5cccc(Br)c5)cc3)[C@H]3COC(=O)[C@H]23)OCO4)cc(OC)c1OC [Compound E5, (5R,5aR,8aR,9R)-8-oxo-9-(3,4,5-trimethoxyphenyl)-5,5a,6,8,8a,9-hexahydrofuro [3′,4′:6,7]naphtho[2,3-d][1,3]dioxol-5-yl4-(4-((3-bromophenyl)sulfonamido)phenyl)butanoate] | > 100 | significant tubulin depolymerization | > 100 | significantly slowed dose dependent | specific inhibitory effect | body weight of the mice [5]: no significant changes; Bax expression [6]: increased; expression of the antiapoptotic protein Bcl-2 [6]: significantly decreased; cell invasion (A549 cells [7]): effectively inhibited cell invasion; expression of pPI3K and pAkt [8]: down-regulated dose-dependent; cells in G2/M phase (A549 cells [9]): 32.73%; cells in S phase (A549 cells [9]): 34.09%; clone formation rate and clone size (A549 cells [10]): lower clone formation rate and a smaller clone size; cells with low ΔΨm (ratio of cells with low membrane potential) (A549 cells [11]): 24.7%
